Laboratory results as given in ChEMBL document CHEMBL3045854, “Antifungal activity of 4-methyl-6-alkyl-2H-pyran-2-ones” (2006).
Converted amounts (≈) assume the structure as drawn. The source made the active and inactive calls. No cut-off for these calls is given here.

Key:
Athelia rolfsii [1] = assay: Antifungal activity against Athelia rolfsii in tomato plants grown on fungal infested soil assessed as healthy tomato plants stands at 0.364 mL ai/150 cm3 of soil measured 35 days after transplanting; type: functional, Agroathelia rolfsii
Procedure, shortened: (§1)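 Greenhouse tomato seedlings in sieved, autoclaved composted soil infested with S. rolfsii chlamydospore inoculum (potato dextrose broth, 27 °C 7 days, then water, 20 °C 3-4 weeks; 10 flasks per 2.5 kg soil; incubated ~25 °C 5-7 days). Moistened infested soil treated with fungicide per 150 cm3 soil. Checks were uninfested soil and untreated infested soil. Wilting and mortality scored weekly to 35 days; proportion symptomless plants; repeated-measures ANOVA.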

Athelia rolfsii [2] = assay: Antifungal activity against Athelia rolfsii in tomato plants grown on fungal infested soil assessed as healthy tomato plants stands at 1.46 mL ai/150 cm3 of soil measured 35 days after transplanting; type: functional, Agroathelia rolfsii; procedure, shortened: as §1
Athelia rolfsii [3] = assay: Antifungal activity against Athelia rolfsii in tomato plants grown on fungal infested soil assessed as healthy tomato plants stands at 0.728 mL ai/150 cm3 of soil measured 35 days after transplanting; type: functional, Agroathelia rolfsii; procedure, shortened: as §1
[4] = test system: Globisporangium debaryanum; assay: Antifungal activity against Pythium debaryanum assessed as inhibition of fungal growth; type: functional; conditions: read-out: ED50 (the source's name)
Procedure, shortened: (§2)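 Poisoned food technique on PDA, final 250, 125, 100, 50, 25 and 10 µg/mL, diluted in acetone from a 1000 µg/mL stock; acetone-only control. A 5 mm × 5 mm plug from the growing edge of a 2-week-old colony was placed at plate centre and incubated at 28 °C until control plates were nearly fully grown. Colony diameter was measured; four replicates per treatment. Inhibition was Abbott-corrected and ED50 taken by probit analysis.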

Pythium aphanidermatum = assay: Antifungal activity against Pythium aphanidermatum assessed as inhibition of fungal growth; type: functional; conditions: read-out: ED50 (the source's name); procedure, shortened: as §2
Macrophomina phaseolina [5] = assay: Antifungal activity against Macrophomina phaseolina assessed as inhibition of fungal growth; type: functional; conditions: read-out: ED50 (the source's name); procedure, shortened: as §2
Macrophomina phaseolina [6] = assay: Antifungal activity against Rhizoctonia bataticola assessed as inhibition of fungal growth; type: functional; conditions: read-out: ED50 (the source's name); procedure, shortened: as §2
Rhizoctonia solani = assay: Antifungal activity against Rhizoctonia solani Nees assessed as inhibition of fungal growth; type: functional; conditions: read-out: ED50 (the source's name); procedure, shortened: as §2
Athelia rolfsii [7] = assay: Antifungal activity against Athelia rolfsii assessed as inhibition of fungal growth; type: functional; conditions: Agroathelia rolfsii; read-out: ED50 (the source's name); procedure, shortened: as §2
Athelia rolfsii [8] = assay: Antifungal activity against Athelia rolfsii in tomato plants grown on fungal infested soil assessed as healthy tomato plants stands at 5 % aqueous emulsion of compound measured 35 days after transplanting; type: functional, Agroathelia rolfsii
Procedure, shortened: (§3)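 Tomato greenhouse test. S. rolfsii was grown in potato dextrose broth, then held in water at 20 °C for 3-4 weeks. Inoculum was mixed into autoclaved composted soil (10 flasks per 2.5 kg) and kept about 5-7 days at roughly 25 °C. Aqueous emulsion was incorporated at 5.0 mL per 150 cm3 of soil. Wilting and mortality were scored weekly after transplanting and given as the proportion of symptomless plants. Controls were uninfested soil and infested untreated soil; analysed as repeated measures ANOVA.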

Athelia rolfsii [9] = assay: Antifungal activity against Athelia rolfsii in tomato plants grown on fungal infested soil assessed as healthy tomato plants stands at 10 % aqueous emulsion of compound measured 35 days after transplanting; type: functional, Agroathelia rolfsii; procedure, shortened: as §3
Athelia rolfsii [10] = assay: Antifungal activity against Athelia rolfsii in tomato plants grown on fungal infested soil assessed as healthy tomato plants stands at 1 % aqueous emulsion of compound measured 35 days after transplanting; type: functional, organism-based; conditions: Agroathelia rolfsii; procedure, shortened: as §3
Athelia rolfsii [11] = assay: Antifungal activity against Athelia rolfsii in tomato plants grown on fungal infested soil assessed as healthy tomato plants stands at 1 % aqueous emulsion of compound measured 7 days after transplanting; type: functional, Agroathelia rolfsii; procedure, shortened: as §3

SMILES | Activity (Athelia rolfsii [1]) [µg/mL] | Activity (Athelia rolfsii [2]) [µg/mL] | Activity (Athelia rolfsii [3]) [µg/mL] | EC50 [4] [µg/mL] | EC50 (Pythium aphanidermatum) [µg/mL] | EC50 (Macrophomina phaseolina [5]) [µg/mL] | EC50 (Macrophomina phaseolina [6]) [µg/mL] | EC50 (Rhizoctonia solani) [µg/mL] | EC50 (Athelia rolfsii [7]) [µg/mL] | Activity (Athelia rolfsii [8]) [%] | Activity (Athelia rolfsii [9]) [%] | Activity (Athelia rolfsii [10]) | Activity (Athelia rolfsii [11]) [%]
COCC(=O)N(c1c(C)cccc1C)C(C)C(=O)OC (stereo not given) [METALAXYL] | 34.3 | 90.3 | 60 | – | – | – | – | – | – | – | – | – | –
CCCCCCCCCCc1cc(C)cc(=O)o1 | – | – | – | 594 (≈ 2370 µM) | 287 (≈ 1150 µM) | 548 (≈ 2190 µM) | 649 (≈ 2590 µM) | 267 (≈ 1070 µM) | 562 (≈ 2250 µM) | – | – | – | –
CCCCCCCc1cc(C)cc(=O)o1 | – | – | – | 71.7 (≈ 344 µM) | 74.6 (≈ 358 µM) | 82.2 (≈ 394 µM) | 47 (≈ 226 µM) | 45 (≈ 216 µM) | 30.7 (≈ 147 µM) | – | – | – | –
CCCCCCCCc1cc(C)cc(=O)o1 | – | – | – | 175 (≈ 786 µM) | 124 (≈ 557 µM) | 164 (≈ 737 µM) | 132 (≈ 595 µM) | 116 (≈ 521 µM) | 122 (≈ 548 µM) | – | – | – | –
CCCc1cc(C)cc(=O)o1 | – | – | – | 288 (≈ 1890 µM) | 573 (≈ 3760 µM) | 329 (≈ 2160 µM) | 562 (≈ 3700 µM) | 149 (≈ 982 µM) | 251 (≈ 1650 µM) | – | – | – | –
Cc1cc(CCl)oc(=O)c1 | – | – | – | 102 (≈ 643 µM) | 122 (≈ 769 µM) | 72.1 (≈ 455 µM) | 111 (≈ 701 µM) | 22.8 (≈ 143 µM) | 46.9 (≈ 296 µM) | – | – | – | –
C/C=C/c1cc(C)cc(=O)o1 | – | – | – | 95.5 (≈ 636 µM) | 102 (≈ 680 µM) | 276 (≈ 1840 µM) | 361 (≈ 2400 µM) | 294 (≈ 1950 µM) | 404 (≈ 2690 µM) | – | – | – | –
CCc1cc(C)cc(=O)o1 | – | – | – | 580 (≈ 4200 µM) | 408 (≈ 2950 µM) | 267 (≈ 1940 µM) | 626 (≈ 4530 µM) | 690 (≈ 5000 µM) | 665 (≈ 4820 µM) | – | – | – | –
Cc1cc(C)oc(=O)c1 | – | – | – | 1140 (≈ 9190 µM) | 451 (≈ 3630 µM) | 824 (≈ 6630 µM) | 1190 (≈ 9550 µM) | 493 (≈ 3970 µM) | 713 (≈ 5740 µM) | – | – | – | –
C=C(C)c1cc(C)cc(=O)o1 | – | – | – | 189 (≈ 1260 µM) | 337 (≈ 2240 µM) | 338 (≈ 2250 µM) | 374 (≈ 2490 µM) | 206 (≈ 1370 µM) | 180 (≈ 1200 µM) | – | – | – | –
CCCCCCCCCc1cc(C)cc(=O)o1 | – | – | – | 284 (≈ 1200 µM) | 204 (≈ 863 µM) | 352 (≈ 1490 µM) | 213 (≈ 900 µM) | 130 (≈ 551 µM) | 397 (≈ 1680 µM) | – | – | – | –
CCCCc1cc(C)cc(=O)o1 | – | – | – | 143 (≈ 859 µM) | 227 (≈ 1370 µM) | 235 (≈ 1410 µM) | 212 (≈ 1280 µM) | 50.1 (≈ 301 µM) | 78 (≈ 469 µM) | – | – | – | –
Cc1cc(CC(C)C)oc(=O)c1 | – | – | – | 37 (≈ 223 µM) | 52.4 (≈ 315 µM) | 47.3 (≈ 284 µM) | 68.4 (≈ 412 µM) | 48.7 (≈ 293 µM) | 39.5 (≈ 237 µM) | – | – | – | –
CC(C)=Cc1cc(C)cc(=O)o1 | – | – | – | 264 (≈ 1610 µM) | 206 (≈ 1250 µM) | 377 (≈ 2300 µM) | 328 (≈ 2000 µM) | 286 (≈ 1740 µM) | 323 (≈ 1960 µM) | – | – | – | –
Cc1cc(C(C)C)oc(=O)c1 | – | – | – | 437 (≈ 2870 µM) | 475 (≈ 3120 µM) | 1210 (≈ 7930 µM) | 403 (≈ 2650 µM) | 437 (≈ 2870 µM) | 313 (≈ 2060 µM) | – | – | – | –
CCCCC(O)(Cn1cncn1)c1ccc(Cl)cc1Cl (stereo not given) [HEXACONAZOLE] | – | – | – | 12.3 (≈ 39.1 µM) | 8.47 (≈ 27 µM) | 10.5 (≈ 33.5 µM) | 4.36 (≈ 13.9 µM) | 13 (≈ 41.2 µM) | 18.3 (≈ 58.4 µM) | – | – | – | –
CCCCC(CC)c1cc(C)cc(=O)o1 (stereo not given) | – | – | – | 151 (≈ 725 µM) | 277 (≈ 1330 µM) | 262 (≈ 1260 µM) | 303 (≈ 1460 µM) | 184 (≈ 882 µM) | 349 (≈ 1680 µM) | – | – | – | –
CCCCCc1cc(C)cc(=O)o1 | – | – | – | 20.6 (≈ 114 µM) | 39.1 (≈ 217 µM) | 36.8 (≈ 204 µM) | 34.2 (≈ 190 µM) | 34.5 (≈ 191 µM) | 22.4 (≈ 125 µM) | – | – | – | –
CCCCCCc1cc(C)cc(=O)o1 | – | – | – | 14.9 (≈ 76.7 µM) | 16.6 (≈ 85.5 µM) | 31 (≈ 159 µM) | 24.5 (≈ 126 µM) | 18.7 (≈ 96 µM) | 15.1 (≈ 77.7 µM) | > 60 | 92.4 | inactive | 20
